A selection: hits, their analogues and other compounds. The true share with any hit is near 2.3%.
MC4R ag barr – agonists of human melanocortin 4 receptor (MC4R) beta-arrestin; activation, % at 8.9 µM; U2OS MC4R beta-arrestin complementation, luminescence; percent of melanotan II response, DMSO zero; 0.98% of 360,000 active;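 active = activation above a per-plate cutoff, the mean activation of sample wells on that plate plus 3 SD, cut at about 8% in these data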
MC4R antag cAMP – blocks human MC4R cAMP signaling; MC4R-expressing cells, MTII-stimulated cAMP, LANCE TR-FRET; inhibition, % at 6.5 µM; 0.48% of 360,000 active; AID 540295;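 active = inhibition above its plate's cutoff, the mean of tested wells on that plate plus 3 SD, cut at about 29% in these data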;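 also: 0% = Melanotan II alone and 100% = Melanotan II plus saturating MCL0020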
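system = U2OS cells with stable human MC4R expression | also added = Melanotan II challenge after compound preincubation | dosing = one concentration, 6.5 µM nominal | incubation = compound 30 min, challenge 1 h, detection 1 h | measured by = TR-FRET with Eu-cAMP and labeled anti-cAMP, 671 nm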
MsrA act – bovine methionine sulfoxide reductase A activation; purified bovine MsrA, absorbance read-out; activation, % at 10.6 µM; 0.3% of 360,000 active; AID 602163; in the data active = activation above about 7.5%;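 also: 0% = vehicle and 100% = reference activator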
MsrA inh – inhibitors of bovine MsrA. inhibition, % at 15.5 µM. 0.75% of 360,000 active. purified bovine MsrA, absorbance read-out. AID 651718; in the data active = inhibition above about 4.5%;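 also: 0% = vehicle wells with enzyme and 100% = reference inhibitor wells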
MC4R barr conf – human MC4R beta-arrestin agonism confirmation | activation, % at 8.9 µM | U2OS MC4R beta-arrestin recruitment, luminescence; scaled DMSO 0%, Melanotan II 100% | shares compounds with MC4R ag barr | 31% of 2,400 active;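 active = mean activation across replicates above the hit cutoff set in the earlier primary screen, cut at about 8% in these data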
MOR DOR agonist – activates mu-delta opioid heterodimer, MC4R agonist counter-screen. shares compounds with MC4R ag barr. U2OS PathHunter beta-arrestin, beta-gal luminescence; percent of deltorphin B response, DMSO zero. activation, % at 9.2 µM. 5.8% of 2,400 active. AID 602194;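 active = mean activation across replicates exceeds the hit threshold derived in the earlier primary screen, cut at about 18% in these data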;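 also: 100% = deltorphin B at 0.9 µM final and 0% = DMSO alone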
MsrA activ conf – bovine methionine sulfoxide reductase A activation confirmed; purified bovine MsrA, absorbance read-out; shares compounds with MsrA act; activation, % at 10.6 µM; 12% of 1,000 active; in the data active = activation above about 4%;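 also: enzyme coupled to thioredoxin and thioredoxin reductase with NADPH; 0% = vehicle wells and 100% = reference activator wells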
* marks the source's active call; other numbers are inactive results; . = no result given.

SMILES	MC4R ag barr	MC4R antag cAMP	MsrA act	MsrA inh	MC4R barr conf	MOR DOR agonist	MsrA activ conf
COc1ccc(C(=O)NC(=S)Nc2ccc3c4c(cccc24)CC3)cc1OC	13*	-4	-13	0	7	2	.
COc1ccc2[nH]c(C)c(CCN(Cc3cccs3)C(=S)Nc3cccc(F)c3)c2c1	0	9	-2	.	.	.	.
CCN(CC)CCN1C(=O)c2ccccc2NC1c1ccc(C)cc1 (stereo unspecified)	0	16	-3	1	.	.	.
Oc1ccc(C(=S)N2CCN(c3cccc(Cl)c3)CC2)cc1	9.8*	-6	-14	0	6	10	.
CCCn1c2ccccc2c2cnn(CC(=O)NCCCN3CCN(c4ccccc4)CC3)c(=O)c21	1	3	1	2	.	.	.
COCCn1c(=NC(=O)/C=C/c2cccs2)sc2cc(NC(C)=O)ccc21	10*	9	-15	1	1	7	.
CCc1ccc(CCC(=O)Nc2ncc(Cc3ccccc3Cl)s2)o1	18*	-27	-6	0	25*	13	.
CCC(C)Sc1nc2c(cnn2-c2ccc(C)cc2)c(=O)[nH]1 (stereo unspecified)	-1	-5	-2	-2	.	.	.
N#C/C(=C\c1ccc[nH]1)C(=O)NCC1CCCO1 (stereo unspecified)	-1	-4	-3	3	.	.	.
O=C(Nc1ccncc1)c1ccc(S(=O)(=O)Nc2ccccc2)cc1	-2	5	-2	0	.	.	.
Cn1c(=O)c2nc(SCCO)n(C)c2n(C)c1=O	-2	-2	8.4*	1	.	.	-3
O=C(NCc1ccc(C(F)(F)F)cc1)C1CC(c2ccc(C(F)(F)F)cc2)=NO1 (stereo unspecified)	12*	-7	-3	1	2	7	.
COc1cccc(C(=O)CC(=O)C(=O)Nc2cccc([N+](=O)[O-])c2C)c1	0	4	-5	2	.	.	.
Cc1ccc(COC(=O)Cc2coc3cc(O)ccc23)cc1	9.9*	5	-1	1	3	11	.
CC1(C)Cc2nc(N3CCOCC3)c(C#N)cc2CO1	-2	0	1	1	.	.	.
O=C(Nc1ccccc1Cl)NN1CCCCCC1	0	3	-12	1	.	.	.
Cc1cccc(N2CCN(C(=S)Nc3ccc4nc(N5CCN(C)CC5)cc(C)c4c3)CC2C)c1 (stereo unspecified)	14*	-5	-5	0	4	17	.
CC/C(=N\NC(=O)c1ccc(N2CCCC2=O)cc1)c1ccccc1	-1	14	0	1	.	.	.
CCNC1=C(Cl)C(=O)c2ccccc2C1=O	3	-21	12*	0	.	.	4.0*
CN(C)CCCN1C(=O)C(=O)/C(=C(/O)c2ccncc2)C1c1cccc(Br)c1 (stereo unspecified)	2	-3	-4	2	.	.	.
COC(=O)c1ccccc1N=Nc1c(C)n[nH]c1C	-2	17	-3	3	.	.	.
COc1cc(OC)c(NC2=CC(=O)C(=O)c3ccccc32)cc1Cl	-1	-27	-2	1	.	.	.
CCN(CC)CCNC(=O)c1ccc2c(c1NCCO)C(=O)c1ccccc1C2=O	-2	-37	24*	14*	.	.	8.7*
COc1cccc(-c2nc3ccccc3c(=O)o2)c1	-2	17	-4	1	.	.	.
S=C(NCc1ccc(Cl)cc1)Nc1ccncc1	0	1	-1	2	.	.	.
SMILES	MC4R ag barr	MC4R antag cAMP	MsrA act	MsrA inh	MC4R barr conf	MOR DOR agonist	MsrA activ conf
CC1CCC(C(C)C)C(OC(=O)C[n+]2cc(-c3ccc(Cl)cc3)n3c2CCCCC3)C1 (stereo unspecified)	34*	8	-2	-2	25*	7	.
NC(Cc1ccc(F)cc1)c1csc(Nc2cc(Oc3ccccc3)ncn2)n1 (stereo unspecified)	13*	-3	0	-2	14*	12	.
Cc1ccc(OCC(=O)NNC(=O)c2ccc(-n3cncn3)c([N+](=O)[O-])c2)cc1	-1	3	-4	0	.	.	.
CC(=O)Nc1ccc(/C(C)=N/NC(=O)c2ccc(COc3ccccc3Cl)o2)cc1	0	13	-2	1	.	.	.
C=CCn1c(=NC(=O)c2cc(Cl)sc2Cl)sc2cc(S(N)(=O)=O)ccc21	14*	14	-3	2	4	2	.
CN(C)CCCNC(=O)c1ccc(-c2nc(-c3ccc(Cl)cc3)cs2)cc1	16*	17	8.3*	1	56*	6	-2
CC1=C(C(=O)N2CCOCC2)CC(CC(=O)NCc2cccc3ccccc23)C(=O)N1Cc1ccc(F)cc1 (stereo unspecified)	-1	2	-6	1	.	.	.
COc1cccc(NC(=O)CN(C)C(=O)c2cc(S(=O)(=O)Nc3ccccc3OC)ccc2C)c1	0	5	-5	0	.	.	.
O=C(NCc1ccc(F)cc1)c1cc2ccccc2o1	0	-2	9.6*	-1	.	.	0
Cc1sc(NC(=O)CSc2nnc(COc3ccc(Cl)cc3)n2C)c(C#N)c1C	11*	4	1	-1	4	7	.
COc1ccc(OC)c(NC(=O)c2cc(-c3cc(C)cc(C)c3O)n[nH]2)c1	20*	9	-4	0	1	6	.
CCCn1c(Cc2ccccc2)n[nH]c1=S	-1	-3	1	0	.	.	.
CC(=O)N(C)c1ccc(N=Nc2c(C)[nH]n(-c3ccccc3)c2=O)cc1	1	3	8.0*	-1	.	.	-1
O=C1COc2ccc(C(=O)COC(=O)/C=C/c3ccc(Br)o3)cc2N1	8	8	-1	1	.	.	.
CC(=O)Nc1cc(-c2cccc(F)c2)cn2c(-c3ccc(F)cc3)cnc12	40*	3	-2	0	64*	2	.
COCCOc1ccc(C(F)(F)F)cc1NC(=O)c1ccc(C)cc1	15*	-2	-4	0	1	6	.
Cc1ccccc1-n1c(-c2ccoc2C)n[nH]c1=S	-2	8	5	0	.	.	.
Nc1c(N(CCO)C(=O)C2CCCC2)c(=O)[nH]c(=O)n1Cc1ccccc1	-3	6	-2	-1	.	.	.
O=C1N/C(=N\N=C\c2cccs2)SC1Cc1ccc(Cl)c(Cl)c1 (stereo unspecified)	10*	4	-5	1	-2	4	.
CCN(CC)Cc1c(O)ccc2cc(-c3nc4ccccc4n3C)c(=O)oc12	-1	4	-1	2	.	.	.
Cc1oc2ccc(O)cc2c1C(=O)c1ccc(Br)cc1	2	8	0	0	.	.	.
O=C(CCCCCn1c(SCC(=O)c2ccccc2)nc2ccccc2c1=O)NCc1ccco1	28*	11	-12	2	6	13	.

Screening data: PubChem, The Scripps Research Institute Molecular Screening Center
